Results on 1 molecule are retold here after ChEMBL document CHEMBL4428071 (J Med Chem, 2016).

Active and inactive are the calls of the source. The calls are words filed in the database; no cut-off is given here. A value given as a limit tells only on which side of the number the result lay.

One data set is filed under the species Homo sapiens. The data set is described as follows: Inhibition of TEL-fused cKIT L567P mutant (unknown origin) expressed in mouse BA/F3 cells assessed as cell growth inhibition after 72 hrs by cell titer-glo assay. Format: cell-based. The gist of the method:
(§1)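 Cells seeded at 3000 per well and exposed to serial compound dilutions for 72 h. Viability read by CellTiter-Glo luminescence and normalised to DMSO controls; mean of three independent measurements. BaF3 lines kept IL-3-free in RPMI 1640/10% FBS after retroviral transduction and puromycin selection. GIST lines grown in DMEM/10% FBS.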
A general note: Cellular ATP, detected with luciferase, serves as a proxy for viable cell number.

Data set [1] has as its system Mast/stem cell growth factor receptor Kit (Homo sapiens), P10721 [V654A]. Nature of the data set: Inhibition of TEL-fused cKIT V654A mutant (unknown origin) expressed in mouse BA/F3 cells assessed as cell growth inhibition after 72 hrs by cell titer-glo assay. Format: cell-based. The gist of the method:
as §1

The test system of data set [2] is Mast/stem cell growth factor receptor Kit (Homo sapiens), P10721 [T670I]. The data set is described as follows: Inhibition of TEL-fused cKIT T670I mutant (unknown origin) expressed in mouse BA/F3 cells assessed as cell growth inhibition after 72 hrs by cell titer-glo assay. Format: cell-based. The gist of the method:
as §1

Data set [3] in a line: Cytotoxicity mouse BA/F3 cells assessed as cell growth inhibition after 72 hrs by cell titer-glo assay. Format: cell-based, BaF3. An outline of the steps:
as §1

The subject of data set [4] is Mast/stem cell growth factor receptor Kit (Homo sapiens), P10721 [N822K]. Nature of the data set: Inhibition of TEL-fused cKIT N822K mutant (unknown origin) expressed in mouse BA/F3 cells assessed as cell growth inhibition after 72 hrs by cell titer-glo assay. Format: cell-based. An outline of the steps:
as §1

Data set [5] deals with Mast/stem cell growth factor receptor Kit (Homo sapiens), P10721 [D816V]. The data set is described as follows: Inhibition of TEL-fused cKIT D816V mutant (unknown origin) expressed in mouse BA/F3 cells assessed as cell growth inhibition after 72 hrs by cell titer-glo assay. Format: cell-based. An outline of the steps:
as §1

Data set [6] concerns Mast/stem cell growth factor receptor Kit (Homo sapiens), P10721 [V559D,V654A]. The data set is described as follows: Inhibition of TEL-fused cKIT V559D/V654A double mutant (unknown origin) expressed in mouse BA/F3 cells assessed as cell growth inhibition after 72 hrs by cell titer-glo assay. Format: cell-based. The gist of the method:
as §1

For data set [7], the system named is Mast/stem cell growth factor receptor Kit (Homo sapiens), P10721 [T670I]. Nature of the data set: Inhibition of […] cKIT T670I mutant in human GIST-5R cells assessed as cell growth inhibition after 72 hrs by cell titer-glo assay. Format: cell-based.
Chain of Mast/stem cell growth factor receptor Kit (Homo sapiens), P10721 [T670I] (P10721 whole entry T670I, the tested form may be a part): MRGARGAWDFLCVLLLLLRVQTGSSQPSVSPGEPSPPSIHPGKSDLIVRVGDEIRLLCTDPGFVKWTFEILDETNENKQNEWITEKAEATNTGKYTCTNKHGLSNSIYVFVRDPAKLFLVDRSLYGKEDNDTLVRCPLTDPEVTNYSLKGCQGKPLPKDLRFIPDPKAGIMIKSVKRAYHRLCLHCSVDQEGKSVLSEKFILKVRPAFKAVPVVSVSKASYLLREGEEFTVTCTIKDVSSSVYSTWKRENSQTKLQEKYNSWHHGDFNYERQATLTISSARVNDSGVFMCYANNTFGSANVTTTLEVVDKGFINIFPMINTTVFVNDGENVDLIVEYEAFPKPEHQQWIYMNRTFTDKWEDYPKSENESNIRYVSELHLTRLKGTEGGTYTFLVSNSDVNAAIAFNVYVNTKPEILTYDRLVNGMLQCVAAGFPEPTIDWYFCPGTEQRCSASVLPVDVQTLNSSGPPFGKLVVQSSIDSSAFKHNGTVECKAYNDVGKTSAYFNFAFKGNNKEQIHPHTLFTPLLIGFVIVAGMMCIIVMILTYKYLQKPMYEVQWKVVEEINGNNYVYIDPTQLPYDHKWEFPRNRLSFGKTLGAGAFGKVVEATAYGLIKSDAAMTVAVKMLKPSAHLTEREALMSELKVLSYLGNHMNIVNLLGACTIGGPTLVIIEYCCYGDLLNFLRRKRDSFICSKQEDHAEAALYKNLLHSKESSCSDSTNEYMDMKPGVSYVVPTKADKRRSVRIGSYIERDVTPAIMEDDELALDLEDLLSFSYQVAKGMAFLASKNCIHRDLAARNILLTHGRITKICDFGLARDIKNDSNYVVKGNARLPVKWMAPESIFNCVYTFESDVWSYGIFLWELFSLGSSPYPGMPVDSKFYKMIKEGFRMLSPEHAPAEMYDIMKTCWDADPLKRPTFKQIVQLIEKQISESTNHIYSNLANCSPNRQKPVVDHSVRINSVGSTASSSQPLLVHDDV
Data set [8] shares this test system. The settings on record: 1 uM.
Data set [9] shares this test system. The settings on record: 1 uM. The source holds these as a separate data set.
Data set [10] has the same test system. The settings on record: 1 uM. This is another data set of the same source.
The test system is the same in data set [11]. The conditions noted are these: 1 uM. This is another data set of the same source.
The test system is the same in data set [12]. The conditions noted are these: 1 uM. This is another data set of the same source.
The test system is the same in data set [13]. The settings on record: 1 uM. The source holds these as a separate data set.

Chain of Mast/stem cell growth factor receptor Kit (Homo sapiens), P10721 [D816V] (P10721 whole entry D816V, the tested form may be a part): as the sequence (P10721 whole entry T670I, the tested form may be a part) above, with I670T, D816V counted along it
Chain of Mast/stem cell growth factor receptor Kit (Homo sapiens), P10721 [N822K] (P10721 whole entry N822K, the tested form may be a part): as the sequence (P10721 whole entry T670I, the tested form may be a part) above, with I670T, N822K counted along it
Chain of Mast/stem cell growth factor receptor Kit (Homo sapiens), P10721 [V654A] (P10721 whole entry V654A, the tested form may be a part): as the sequence (P10721 whole entry T670I, the tested form may be a part) above, with V654A, I670T counted along it
Chain of Mast/stem cell growth factor receptor Kit (Homo sapiens), P10721 [V559D,V654A] (P10721 whole entry V559D/V654A, the tested form may be a part): as the sequence (P10721 whole entry T670I, the tested form may be a part) above, with V559D, V654A, I670T counted along it

With `Cc1ccc(NC(=O)c2ccc(CN3CCN(C)CC3)cc2)cc1Nc1nccc(-c2cccnc2)n1` [IMATINIB], the GI50 (usually the concentration at which growth is held to half of that of the control) in the data set filed under Homo sapiens is 10 nM; in [1], 700 nM; in [2] it was 9600 nM; in [4], 360 nM; in data set [5], above 10000 nM; in [6], 700 nM. The GI50 in data set [7] was 8300 nM. Moreover, in [3], the GI50 at 72 h was above 10000 nM. Moreover, the inhibition entry in data set [8], in data set [9], in data set [10], in [11], in [12] and in data set [13] was “inactive” each time.
